Data taken from publication PMC7178755 (Toxicology and applied pharmacology, 2019).
Values joined by “and” are separate entries in the source; they are usually repeats but may differ in a detail not shown here. Equal values may be shown once.

Columns and labels:
[1] = rat uterotrophic assay; administered orally; ref Conley et al., 2016; cited from earlier work
[2] = free BPAF; rats; single gavage 20 and 100 mg/kg; ref Li et al. (2013); cited from earlier work
[3] = Plasma toxicokinetics after single gavage administration in rats; type: in vivo, Harlan Sprague Dawley rats; settings: for bioavailability / Tmax / AUC(0-inf) / Cmax / half-life: rat, po; for bioavailability / Tmax / AUC(0-inf) / Cmax / half-life / Cl1_F / Cl2_F / K12 / K21 / V1_F / V2_F: plasma; for half-life / Cl1_F / Cl2_F / K12 / K21 / V1_F / V2_F: mean (SE)
[4] = rat, sex and strain not specified; ref Halocarbon, 2008; cited from earlier work
[5] = test system: hepatocytes from humans and rodents; settings: ref Waidyanatha et al., 2015, cited from earlier work
[6] = Gavage toxicokinetics, summary statements over rats and mice; type: in vivo; settings: rat, mouse, plasma, po
Procedure, shortened: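 Single gavage doses in corn oil were given to male and female rats (9–10 wk; 34, 110, 340 mg/kg) and B6C3F1/N mice (10–11 wk; 34 mg/kg), with a 34 mg/kg IV tail-vein reference. Plasma was sampled from 5 min to 48 h. Free and total (enzyme-deconjugated) test compound was quantitated. F = dose-adjusted oral/IV free AUC0−∞; half-life taken as K10 half-life from compartmental fits.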

[7] = Plasma toxicokinetics after single gavage administration in mice; type: in vivo, B6C3F1/N mice; settings: for half-life / AUC(0-inf) / Cmax / Tmax / bioavailability: 34 mg/kg; for bioavailability: AUC/Dose (oral) ÷ AUC/Dose (IV) x 100
[8] = Plasma toxicokinetics after single intravenous administration in mice; type: in vivo, B6C3F1/N mice; settings: for AUC(0-inf) / Cmax / Vd / half-life: B6C3F1/N, mouse, iv, 34 mg/kg; for half-life / Cl1 / Cl2 / K12 / K21 / V1 / V2: free BPAF, 34 mg/kg IV, mean (SE)
[9] = female, Harlan Sprague Dawley (Hsd:Sprague Dawley SD), 34 mg/kg
[10] = female, Hsd:Sprague Dawley SD, 34 mg/kg
[11] = female, Hsd:Sprague Dawley SD, 110 mg/kg
[12] = female, Hsd:Sprague Dawley SD, 340 mg/kg
[13] = free BPAF, female HSD rats, 34 mg/kg gavage
[14] = free BPAF, female rats, 34 mg/kg gavage
[15] = free BPAF, female rats, 110 mg/kg gavage
[16] = free BPAF, female rats, 340 mg/kg gavage
[17] = free BPAF, male rats, 34 mg/kg gavage
[18] = free BPAF, male rats, 110 mg/kg gavage
[19] = free BPAF, male rats, 340 mg/kg gavage
[20] = male, Hsd:Sprague Dawley SD, 34 mg/kg
[21] = male, Hsd:Sprague Dawley SD, 110 mg/kg
[22] = male, Hsd:Sprague Dawley SD, 340 mg/kg
[23] = female, B6C3F1/N, mouse, plasma, po
[24] = free BPAF, female B6C3F1/N mice, 34 mg/kg gavage
[25] = free BPAF, female mice, 34 mg/kg gavage, plasma, mean (SE)
[26] = free BPAF, male mice, 34 mg/kg gavage, plasma, mean (SE)
[27] = male, B6C3F1/N, mouse, plasma, po

For `Oc1ccc(C(c2ccc(O)cc2)(C(F)(F)F)C(F)(F)F)cc1` [BPAF, Bisphenol AF], the ED50 [1] is given as 209.1 mg/kg/day, the “Tmax (maximum plasma BPAF concentration observed at)” value [2] is given as 1 h and the bioavailability ([3]; both, Hsd:Sprague Dawley SD) is given as ~1%. The Tmax ([3]; both, Hsd:Sprague Dawley SD, 34 mg/kg) was 0.767 to 0.812 h, the AUC(0-inf) [3, 9] was 1.37 µM·h and the Cmax [3, 9] was 142 nM. It also gave a bioavailability [3, 9] of 1.02%, a bioavailability ([3]; female, Harlan Sprague Dawley (Hsd:Sprague Dawley SD), 340 mg/kg) of 1.06% and a Tmax ([3]; female, Hsd:Sprague Dawley SD) of 0.767 to 1.34 h. The AUC(0-inf) [3, 10] was 461 ng·h/mL, the Cmax [3, 10] was 47.4 ng/mL and the Tmax [3, 10] was 0.767 h. The half-life ([3]; female, Hsd:Sprague Dawley SD, 34 mg/kg, Alpha Half-life, free BPAF, female rats, 34 mg/kg gavage) was 0.384 h, the half-life ([3]; female, Hsd:Sprague Dawley SD, 34 mg/kg, Beta Half-life, free BPAF, female rats, 34 mg/kg gavage) was 8.68 h and the half-life ([3]; female, Hsd:Sprague Dawley SD, 34 mg/kg, K10 Half-Life, free BPAF, female rats, 34 mg/kg gavage) was 3.35 h. The AUC(0-inf) [3, 11] was 1470 ng·h/mL, the Cmax [3, 11] was 245 ng/mL and the Tmax [3, 11] was 0.658 h. It also gave an AUC(0-inf) [3, 12] of 4810 ng·h/mL, a Cmax [3, 12] of 555 ng/mL and a Tmax [3, 12] of 1.34 h. For the same compound, the “Dose-normalized AUC0−∞” value [3, 13] was 13.6 (nmol.h/mL)/(mmol/kg), the “Dose-normalized Cmax” value [3, 13] was 1.406 (nmol/mL)/(mmol/kg) and the Cl1_F [3, 14] was 73.8 (13.3) L/h/kg. For the same compound, the Cl2_F [3, 14] was 350 (4650) L/h /kg, the K12 [3, 14] was 0.981 (31.1) 1/h and the K21 [3, 14] was 0.698 (1.29) 1/h. For the same compound, the V1_F [3, 14] was 357 (6600) L/kg, the V2_F [3, 14] was 502 (5820) L/kg and the Cl1_F [3, 15] was 74.7 (13.4) L/h/kg. For the same compound, the Cl2_F [3, 15] was 194 (503) L/h /kg, the K12 [3, 15] was 1.07 (19.3) 1/h and the K21 [3, 15] was 0.215 (0.115) 1/h. The V1_F [3, 15] was 181 (2810) L/kg, the V2_F [3, 15] was 899 (2050) L/kg and the Cl1_F [3, 16] was 70.7 (94.0) L/h/kg. The Cl2_F [3, 16] was 101 (180) L/h /kg, the K12 [3, 16] was 0.433 (15.4) 1/h and the K21 [3, 16] was 0.0391 (0.0929) 1/h. For the same compound, the V2_F [3, 16] was 2580 (6150) L/kg, the Cl1_F [3, 17] was 85.2 (20.0) L/h/kg and the Cl2_F [3, 17] was 193 (24800) L/h /kg. For the same compound, the K12 [3, 17] was 0.849 (604) 1/h, the K21 [3, 17] was 0.257 (0.137) 1/h and the V1_F [3, 17] was 227 (132000) L/kg. For the same compound, the V2_F [3, 17] was 752 (966600) L/kg, the Cl1_F [3, 18] was 89.1 (52.4) L/h/kg and the Cl2_F [3, 18] was 122 (2520) L/h /kg. The K12 [3, 18] was 0.402 (62.7) 1/h, the K21 [3, 18] was 0.0972 (0.207) 1/h and the V1_F [3, 18] was 304 (41100) L/kg. For the same compound, the V2_F [3, 18] was 1260 (23900) L/kg, the Cl1_F [3, 19] was 70.3 (20.8) L/h/kg and the Cl2_F [3, 19] was 36.9 (1910) L/h /kg. For the same compound, the K12 [3, 19] was 0.156 (49.5) 1/h, the K21 [3, 19] was 0.0814 (0.223) 1/h and the V1_F [3, 19] was 237 (62900) L/kg. For the same compound, the V2_F [3, 19] was 454 (24400) L/kg, the bioavailability ([3]; male, Harlan Sprague Dawley (Hsd:Sprague Dawley SD), 34 mg/kg) was 0.88% and the bioavailability ([3]; male, Harlan Sprague Dawley (Hsd:Sprague Dawley SD), 110 mg/kg) was 0.84%. The bioavailability ([3]; male, Harlan Sprague Dawley (Hsd:Sprague Dawley SD), 340 mg/kg) was 1.07%, the Tmax ([3]; male, Hsd:Sprague Dawley SD) was 0.812 to 2.3 h and the AUC(0-inf) [3, 20] was 399 ng·h/mL. For the same compound, the Cmax [3, 20] was 60.7 ng/mL, the Tmax [3, 20] was 0.812 h and the half-life ([3]; male, Hsd:Sprague Dawley SD, 34 mg/kg, Alpha Half-life, free BPAF, male rats, 34 mg/kg gavage) was 0.491 h. For the same compound, the half-life ([3]; male, Hsd:Sprague Dawley SD, 34 mg/kg, Beta Half-life, free BPAF, male rats, 34 mg/kg gavage) was 10.2 h, the half-life ([3]; male, Hsd:Sprague Dawley SD, 34 mg/kg, K10 Half-Life, free BPAF, male rats, 34 mg/kg gavage) was 1.85 h and the AUC(0-inf) [3, 21] was 1230 ng·h/mL. For the same compound, the Cmax [3, 21] was 142 ng/mL, the Tmax [3, 21] was 1.43 h and the AUC(0-inf) [3, 22] was 4830 ng·h/mL. For the same compound, the Cmax [3, 22] was 552 ng/mL, the Tmax [3, 22] was 2.2 h and the “oral LD50” value [4] was 3400 mg/kg. For the same compound, the “clearance compared with BPA” value ([5]; hepatocytes from humans and rodents, in vitro) was “cleared more slowly than BPA”, the “clearance rank order between species” value ([5]; hepatocytes in vitro) was “rat > mouse > human” and the half-life ([6]; Hsd:Sprague Dawley SD (rats), B6C3F1/N (mice)) was ≤ 4.22 h. The half-life ([6]; female, Harlan Sprague Dawley (rats) and B6C3F1/N (mice), 34 mg/kg) was ~9 h, the half-life ([7]; both, B6C3F1/N, mouse, plasma, po, elimination half-life, free BPAF, male and female mice, 34 mg/kg gavage) was ≤ 4.22 h and the AUC(0-inf) [7, 23] was 495 ng·h/mL and 1.47 µM·h. The Cmax [7, 23] was 105 ng/mL and 313 nM, the Tmax [7, 23] was 0.342 h and the half-life ([7]; female, B6C3F1/N, mouse, plasma, po, Alpha Half-life, free BPAF, female mice, 34 mg/kg gavage, mean (SE)) was 0.209 h. It also gave a half-life ([7]; female, B6C3F1/N, mouse, plasma, po, Beta Half-life, free BPAF, female mice, 34 mg/kg gavage, mean (SE)) of 9.02 h, a bioavailability ([7]; female, B6C3F1/N, mouse, plasma, po, Bioavailability, free BPAF, Female Mice, 34 mg/kg gavage) of 3% and a half-life ([7]; female, B6C3F1/N, mouse, plasma, po, K10 Half-Life, free BPAF, female mice, 34 mg/kg gavage, mean (SE)) of 1.33 h. For the same compound, the bioavailability ([7]; free BPAF, Female Mice, 34 mg/kg gavage) was 3.13%, the bioavailability ([7]; free BPAF, Male Mice, 34 mg/kg gavage) was 5.64% and the “Dose-normalized AUC0−∞” value [7, 24] was 14.6 (nmol.h/mL)/(mmol/kg). The “Dose-normalized Cmax” value [7, 24] was 3.099 (nmol/mL)/(mmol/kg), the Cl1_F [7, 25] was 68.7 (22.5) L/h/kg and the Cl2_F [7, 25] was 313 (17400) L/h /kg. For the same compound, the K12 [7, 25] was 2.38 (899) 1/h, the K21 [7, 25] was 0.487 (0.497) 1/h and the V1_F [7, 25] was 131 (42200) L/kg. For the same compound, the V2_F [7, 25] was 642 (35300) L/kg, the Cl1_F [7, 26] was 80.0 (22.5) L/h/kg and the Cl2_F [7, 26] was 13.2 (226) L/h /kg. The K12 [7, 26] was 0.0271 (0.476) 1/h, the K21 [7, 26] was 0.369 (5.1) 1/h and the V1_F [7, 26] was 487 (238) L/kg. The AUC(0-inf) [7, 27] was 425 ng·h/mL, the Cmax [7, 27] was 64.1 ng/mL and the Tmax [7, 27] was 0.455 h. For the same compound, the half-life ([7]; male, B6C3F1/N, mouse, plasma, po, Alpha Half-life, free BPAF, male mice, 34 mg/kg gavage, mean (SE)) was 1.67 h, the half-life ([7]; male, B6C3F1/N, mouse, plasma, po, Beta Half-life, free BPAF, male mice, 34 mg/kg gavage, mean (SE)) was 4.73 h and the bioavailability ([7]; male, B6C3F1/N, mouse, plasma, po, Bioavailability, free BPAF, Male Mice, 34 mg/kg gavage) was ~6%. For the same compound, the half-life ([7]; male, B6C3F1/N, mouse, plasma, po, K10 Half-Life, free BPAF, male mice, 34 mg/kg gavage, mean (SE)) was 4.22 h, the AUC(0-inf) ([8]; female) was 15800 ng·h/mL and the Cmax ([8]; female) was 92300 ng/mL. For the same compound, the Vd ([8]; female) was 1.36 L/kg, the half-life ([8]; female, Alpha half-life, female mice) was 0.106 h and the half-life ([8]; female, Beta half-life, female mice) was 3.03 h. The half-life ([8]; female, K10 Half-Life, female mice) was 0.119 h, the Cl1 ([8]; female mice) was 2.15 (0.426) L/h/kg and the Cl2 ([8]; female mice) was 0.256 (0.108) L/h /kg. The K12 ([8]; female mice) was 0.696 (0.190) 1/h, the K21 ([8]; female mice) was 0.257 (0.0225) 1/h and the V1 ([8]; female mice) was 0.368 (0.129) L/kg. The V2 ([8]; female mice) was 0.995 (0.388) L/kg, the Cl1 ([8]; male mice) was 4.51 (0.547) L/h/kg and the Cl2 ([8]; male mice) was 0.860 (0.324) L/h /kg. For the same compound, the K12 ([8]; male mice) was 0.189 (0.0802) 1/h, the K21 ([8]; male mice) was 0.227 (0.0304) 1/h and the V1 ([8]; male mice) was 4.54 (1.06) L/kg. For the same compound, the V2 ([8]; male mice) was 3.78 (1.10) L/kg, the AUC(0-inf) ([8]; male) was 7540 ng·h/mL and the Cmax ([8]; male) was 7490 ng/mL. It also gave a Vd ([8]; male) of 8.32 L/kg, a half-life ([8]; male, Alpha half-life, male mice) of 0.566 h and a half-life ([8]; male, Beta half-life, male mice) of 3.76 h. It also gave a half-life ([8]; male, K10 Half-Life, male mice) of 0.698 h.
